8 compounds from ChEMBL document CHEMBL2331149, “Towards dual antithrombotic compounds - balancing thrombin inhibitory and fibrinogen GPIIb/IIIa binding inhibitory activities of 2,3-dihydro-1,4-benzodioxine derivatives through regio- and stereoisomerism” (Eur J Med Chem, 2013) can be followed below.

One assay has as its target Integrin alpha-V/beta-3 (Homo sapiens, UniProt P05106+P06756). The experiment in a line: Inhibition of biotinylated fibrinogen binding to human alphavbeta3 integrin receptor after 2 hrs by solid-phase competitive displacement assay. In kind it is protein-complex assay. The method in brief: (§1)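 Solid-phase competition with isolated human receptor (GPIIb/IIIa or GPV/IIIa) adsorbed overnight at 4 °C in Tris/NaCl buffer with 1 mM Ca2+, Mg2+ and Mn2+, pH 7.4. Blocked with 1% BSA. Serially diluted compounds plus biotinylated human fibrinogen incubated 2 h at room temperature. Bound fibrinogen detected with peroxidase anti-biotin antibody and chemiluminescence. Duplicates, at least three runs; IC50 from sigmoid fit.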

Assay [1] addresses Integrin alpha-IIb/beta-3 (Homo sapiens, UniProt P05106+P08514). The experiment in a line: Inhibition of biotinylated fibrinogen binding to human GP 2b/3a after 2 hrs by solid-phase competitive displacement assay. It counts as protein-complex assay. In short, it runs like this: as §1
The species named for assay [2] is Homo sapiens. In words: Selectivity ratio of Ki for trypsin (unknown origin) to Ki for thrombin (unknown origin).
For another assay, the target named is Coagulation factor X (Homo sapiens, UniProt P00742). In words: Inhibition of factor 10a (unknown origin) using S-2222 as substrate preincubated with enzyme for 15 mins prior to substrate addition measured every 10 s by amidolytic method. The method in brief: (§2)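 Chromogenic amidolytic assay read at 405 nm, 25 °C, with final enzyme levels: thrombin 0.5 NIH E/mL with S-2238 at 20 and 40 µM; factor Xa 1 mBAEE E/mL with S-2222 at 100 and 200 µM; trypsin 0.5 nkat/mL with S-2222 at 50 and 100 µM. Inhibitor diluted from DMSO stock to 0.5–100 µM, three concentrations, triplicate. Ki by Cheng–Prusoff from initial rates, averaged over all combinations.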

A further assay concerns the target Trypsin (Homo sapiens, UniProt P07477+P07478+P35030). In words: Inhibition of trypsin (unknown origin) using S-2222 as substrate preincubated with enzyme for 15 mins prior to substrate addition measured every 10 s by amidolytic method. In kind it is protein assay. The method in brief: as §2
The species entered for assay [3] is Homo sapiens. In words: Selectivity ratio of Ki for factor 10a (unknown origin) to Ki for thrombin (unknown origin).
The target in the next assay is Prothrombin (Homo sapiens, UniProt P00734). The experiment in a line: Inhibition of thrombin (unknown origin) using S-2238 as substrate preincubated with enzyme for 15 mins prior to substrate addition measured every 10 s by amidolytic method. The method in brief: as §2

`CCOC(=O)C(=O)N(Cc1ccccc1)c1ccc2c(c1)O[C@@H](COc1ccc(C(=N)N)cc1)CO2.O=C(O)C(F)(F)F`: the IC50 (on Integrin alpha-V/beta-3; in assay [1]) was more than 200 µM each time. Besides, the Ratio Ki in the assay filed under Homo sapiens [2] is 2.71; in the assay filed under Homo sapiens [3], 35.9. Moreover, the Ki at Coagulation factor X worked out at 2.7 µM; on Trypsin, 0.21 µM; on Prothrombin, 0.0778 µM.

For `CCOC(=O)C(=O)N(Cc1ccccc1)c1ccc2c(c1)O[C@H](COc1ccc(C(=N)N)cc1)CO2.O=C(O)C(F)(F)F`, the IC50 (on Integrin alpha-V/beta-3; in assay [1]) was more than 200 µM each time. The Ratio Ki amounted to 1.32 in the assay filed under Homo sapiens [2] and 0.95 in the assay listed under Homo sapiens [3]. Besides, the values for the Ki on Coagulation factor X, at Trypsin and on Prothrombin were 0.637 µM, 0.894 µM and 0.675 µM, respectively.

Take `N=C(N)c1ccc(OC[C@H]2COc3cc(N(Cc4ccccc4)C(=O)C(=O)O)ccc3O2)cc1`: the half-inhibitory concentration (IC50) at Integrin alpha-V/beta-3 was more than 200 µM; in assay [1] it was 0.665 µM. Moreover, the Ratio Ki in the assay listed under Homo sapiens [2] amounted to 0.28; in the assay filed under Homo sapiens [3] it was 1.17. Further, the Ki was determined as 1.96 µM at Coagulation factor X, 0.463 µM on Trypsin and 1.67 µM on Prothrombin.

As to `N=C(N)c1ccc(OC[C@@H]2COc3ccc(N(Cc4ccccc4)C(=O)C(=O)O)cc3O2)cc1`, the results for the half-inhibitory concentration (IC50) (at Integrin alpha-V/beta-3; in assay [1]) were more than 200 µM and 17.6 µM, respectively. For the same compound, the Ratio Ki in the assay listed under Homo sapiens [2] turned out to be 0.51; in the assay listed under Homo sapiens [3], 0.47. Also, the values for the inhibition constant (Ki) at Coagulation factor X, at Trypsin and on Prothrombin were 1.27 µM, 1.37 µM and 2.69 µM, respectively.

Turning to `N=C(N)c1ccc(OC[C@@H]2COc3cc(N(Cc4ccccc4)C(=O)C(=O)O)ccc3O2)cc1`, the concentration for half-maximal inhibition (IC50) at Integrin alpha-V/beta-3 was more than 200 µM; in assay [1], 1.21 µM. Further, the results for the Ratio Ki in the assay listed under Homo sapiens [2] and in the assay filed under Homo sapiens [3] were 0.3 and 1.3, respectively. Further, the Ki at Coagulation factor X stood at 5.19 µM; at Trypsin, 1.55 µM; on Prothrombin, 5.18 µM.

In the case of `CCOC(=O)C(=O)N(Cc1ccccc1)c1ccc2c(c1)OC[C@@H](COc1ccc(C(=N)N)cc1)O2.O=C(O)C(F)(F)F`, the IC50 (on Integrin alpha-V/beta-3; in assay [1]) was more than 200 µM each time. The Ratio Ki in the assay listed under Homo sapiens [2] stood at 0.39; in the assay filed under Homo sapiens [3], 1.3. The inhibition constant (Ki) stood at 2.15 µM on Coagulation factor X, 0.644 µM on Trypsin and 1.65 µM on Prothrombin.

For `N=C(N)c1ccc(OC[C@H]2COc3ccc(N(Cc4ccccc4)C(=O)C(=O)O)cc3O2)cc1`, the half-inhibitory concentration (IC50) on Integrin alpha-V/beta-3 is more than 200 µM; in assay [1], 42.6 µM. Also, the Ratio Ki in the assay filed under Homo sapiens [2] turned out to be 1; in the assay listed under Homo sapiens [3], 19.1. Also, the inhibition constant Ki stood at 5.08 µM at Coagulation factor X, 0.267 µM on Trypsin and 0.266 µM at Prothrombin.

`CCOC(=O)C(=O)N(Cc1ccccc1)c1ccc2c(c1)OC[C@H](COc1ccc(C(=N)N)cc1)O2.O=C(O)C(F)(F)F`: the half-maximal inhibitory concentration (IC50) (at Integrin alpha-V/beta-3; in assay [1]) was more than 200 µM each time. The Ratio Ki in the assay filed under Homo sapiens [2] was determined as 0.65; in the assay filed under Homo sapiens [3] it was 3.46. In addition, the Ki on Coagulation factor X was found to be 1.51 µM; at Trypsin it was 0.283 µM; on Prothrombin, 0.436 µM.
